The assay deals with 3',5'-cyclic-AMP phosphodiesterase 4B (Homo sapiens) (UniProt Q07343). In words: Inhibition of recombinant His-tagged PDE4B using cAMP as substrate at 30 uM preincubated for 15 mins before substrate addition measured after 1 hr by luminescence assay. In outline: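 PDE4B cDNA expressed as His-tagged protein in baculovirus-infected Sf9 cells, Ni-NTA purified. 10 ng enzyme preincubated 15 min with compound or DMSO vehicle, then 1 h with 5 µM cAMP, using a PDElight HTS cAMP phosphodiesterase kit. Reaction stopped, detection reagent added for 10 min in the dark, luminescence read. % inhibition = (RLU vehicle − RLU inhibitor)/RLU vehicle × 100.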
3',5'-cyclic-AMP phosphodiesterase 4B (Homo sapiens), sequence (Q07343 whole entry): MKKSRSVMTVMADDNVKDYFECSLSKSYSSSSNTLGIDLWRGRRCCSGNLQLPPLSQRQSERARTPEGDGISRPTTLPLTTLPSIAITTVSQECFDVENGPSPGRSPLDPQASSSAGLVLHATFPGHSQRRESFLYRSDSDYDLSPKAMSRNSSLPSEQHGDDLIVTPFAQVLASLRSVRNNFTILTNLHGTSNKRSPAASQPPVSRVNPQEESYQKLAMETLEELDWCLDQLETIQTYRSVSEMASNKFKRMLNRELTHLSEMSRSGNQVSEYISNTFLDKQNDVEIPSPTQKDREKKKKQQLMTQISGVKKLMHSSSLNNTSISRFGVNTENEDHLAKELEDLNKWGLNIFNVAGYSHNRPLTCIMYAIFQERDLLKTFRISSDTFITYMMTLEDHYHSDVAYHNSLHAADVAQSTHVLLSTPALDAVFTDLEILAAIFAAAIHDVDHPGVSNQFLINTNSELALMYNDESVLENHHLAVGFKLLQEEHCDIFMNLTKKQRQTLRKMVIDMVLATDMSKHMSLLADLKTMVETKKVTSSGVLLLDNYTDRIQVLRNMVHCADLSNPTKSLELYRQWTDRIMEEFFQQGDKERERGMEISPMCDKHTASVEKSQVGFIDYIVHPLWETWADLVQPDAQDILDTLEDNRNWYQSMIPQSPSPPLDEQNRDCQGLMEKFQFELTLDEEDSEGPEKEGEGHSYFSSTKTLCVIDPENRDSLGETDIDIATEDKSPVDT
Broadly, the inhibition is the change of the read-out against control, counted positive when it falls. As for `COC(=O)c1c(C)nc(OC)c(C#N)c1-c1c(F)cc(Br)cc1F`, the inhibition was 22.4%.
The same measure for `COC(=O)c1c(C)nc(OC)c(C#N)c1-c1ccccc1`: 38.4%; for `COC(=O)c1c(C)nc(OC)c(C#N)c1-c1ccc(Br)cc1`: 44.8%; for `COC(=O)c1c(C)nc(OC)c(C#N)c1-c1ccc(OC)cc1`: 64.1%.
`CCOC(=O)c1c(C)nc(OCC)c(C#N)c1-c1ccc(F)cc1F`: the inhibition was 20.4%.
Turning to `COC(=O)c1c(C)nc(OC)c(C#N)c1-c1ccc(F)cc1`, the inhibition stood at 43.2%.
Regarding `CCOC(=O)c1c(C)nc(OCC)c(C#N)c1-c1ccc(OC)cc1`, the inhibition came to 65.9%.
Consider `CCOC(=O)c1c(C)nc(OCC)c(C#N)c1-c1ccc(Br)cc1`, for which the inhibition came out at 43.7%.
The same measure for `COC(=O)c1c(C)nc(OC)c(C#N)c1-c1ccc(F)cc1F`: 21.5%; for `CCOC(=O)c1c(C)nc(OCC)c(C#N)c1-c1ccc(F)cc1`: 42.3%.
Under `COC(=O)c1c(C)nc(OC)c(C#N)c1-c1ccc(C(F)(F)F)cc1` stands 23.5%.

For the origin of these results see ChEMBL document CHEMBL1932943, “Montmorillonite K-10 mediated green synthesis of cyano pyridines: Their evaluation as potential inhibitors of PDE4” (Eur J Med Chem, 2012).
